A selection: hits, their analogues and other compounds. The true share with any hit is near 3%.
SENP8 block-1: inhibitors of human SENP8 protease | Q96LD8 | purified SENP8, Z-RLRGG-aminoluciferin cleavage, luminescence | inhibition, % at 10 µM | actives 1.2% (n = 330,000); in the data active means inhibition above about 50%
Apaf1 inhib: human Apaf-1 inhibition | O14727 | reconstituted apoptosome caspase-3 activity, DEVD-Rh110 fluorescence | inhibition, % at 20 µM | actives 0.71% (n = 330,000); active means inhibition of at least 40% at 20 µM
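Medium: Hepes buffer, pH 7.5 / System: biochemical Apaf-1 apoptosome reconstitution / Measured by: Rh110 fluorescence, excitation 480 nm, emission 540 nm / Times: compound with Apaf-1, dATP, procaspase-3 30 min, then 50 min reaction, room temperature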
SENP6 block: blocks the human protease SENP6; Q9GZR1; Recombinant SENP6 catalytic domain, aminoluciferin luminescence; inhibition, % at 10 µM; actives 1.8% (n = 330,000);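 active means inhibition above about 50% at the single tested dose, limit read from the data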
SENP7 inh: inhibitors of human SENP7 protease. Q9BQF6. recombinant SENP7, Z-RLRGG-aminoluciferin luminescence, 40 min. inhibition, % at 5 µM. actives 1.5% (n = 330,000). AID 434973;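 active means inhibition above about 50% at the single test dose, limit read from the data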
UBC13 inh: inhibitors of human UBC13 polyubiquitin chain formation; actives 0.47% (n = 330,000); P61088; TR-FRET; AID 485273; inhibition, % at 20 µM; in the data active means inhibition above about 45%, passing the limit was not always enough
SENP8 block-2: blocks human SENP8 cleavage of Nedd8 substrate | AID 602440 | Q96LD8 | actives 0.64% (n = 360,000) | inhibition, % at 20 µM | recombinant SENP8, Nedd8 substrate fluorescence; in the data active means inhibition mostly above about 40%, no sharp cut-off; inactive means mostly below about 27%
SENP8 confirm: confirmation of human SENP8 protease inhibitors; shares compounds with SENP7 inh; Recombinant SENP8, Z-RLRGG-aminoluciferin luminescence, 60 min; inhibition, % at 12.5 µM; actives 40% (n = 6,200);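 active means mean inhibition across replicates above about 50%, limit read from the data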
SENP6 confirm: human SENP6 inhibition, confirmed. shares compounds with SENP7 inh. recombinant SENP6, Z-RLRGG-aminoluciferin luminescence. inhibition, % at 12.5 µM. actives 58% (n = 6,200)
SENP7 conf: human SENP7 inhibition, confirmed; shares compounds with SENP7 inh; recombinant SENP7, Z-RLRGG-aminoluciferin luminescence, 40 min; inhibition, % at 12.5 µM; actives 69% (n = 6,200); AID 488917
Casp3 select: caspase-3 inhibition (SENP selectivity assay); purified caspase-3, Z-DEVD-aminoluciferin luminescence, 60 min; inhibition, % at 12.5 µM; actives 60% (n = 6,200); shares compounds with SENP7 inh;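 active means mean inhibition above about 50%, limit read from the data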
Luc interf: luminescence interference (SENP counter-screen). shares compounds with SENP7 inh. Pre-incubated SENP8/Z-RLRGG-aminoluciferin, luciferase luminescence interference. inhibition, % at 12.5 µM. actives 39% (n = 6,200);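 active means mean inhibition above about 50% when retested at one dose, limit read from the data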
Large screens that a line does not name were inactive (follow-up assays come after a bar, where shown).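 How the source made its calls, unless noted: active means mean inhibition above about 50% in the one-dose retest (limit read from the data); inactive means the rest.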

COc1cccc(-c2csc(NC(=O)C3CC3)n2)c1	none
Cc1occc1C(=O)Nc1ccc2ccccc2c1	SENP8 block-1 82 | SENP8 confirm inactive | SENP6 confirm 96 | SENP7 conf 102 | Casp3 select 92 | Luc interf 95
C[C@@H](CO)NC(=O)c1[nH]cnc1C(=O)Nc1ccc(CNC(=O)OC(C)(C)C)cc1	none (no result: SENP8 block-1, Apaf1 inhib, SENP6 block, SENP7 inh, UBC13 inh)
c1ccc(-c2noc(-c3ccc4ccccc4c3)n2)nc1	SENP8 block-1 96, SENP6 block 97, SENP7 inh 100 | SENP8 confirm 94 | SENP6 confirm 99 | SENP7 conf 101 | Casp3 select 97 | Luc interf 60
c1cc2c(cc1C1=NNC(=NC3CC3)SC1)OCCO2	SENP8 block-1 96, SENP6 block 97, SENP7 inh 97 | SENP8 confirm 98 | SENP6 confirm 99 | SENP7 conf 102 | Casp3 select 98 | Luc interf 96
CCOc1cccc(C(=O)Nc2cccc(C(C)=O)c2)c1	none
Cc1cc(O)c(-c2cc(C(=O)Nc3cccnc3)[nH]n2)cc1C	SENP7 inh 71 | SENP8 confirm inactive | SENP6 confirm inactive | SENP7 conf 66 | Casp3 select inactive | Luc interf inactive
Cn1ccnc1C(O)c1ccccc1 (centres undefined)	none
CCCCn1c(NC(=O)c2ccco2)c(S(=O)(=O)c2ccc(C)cc2)c2nc3ccccc3nc21	none (no result: SENP8 block-1, Apaf1 inhib, SENP6 block, SENP7 inh, UBC13 inh)
CC1(Cc2ccccc2Cl)C(=O)Nc2c(Cl)ccc(Cl)c21 (centres undefined)	none (no result: SENP8 block-1, Apaf1 inhib, SENP6 block, SENP7 inh, UBC13 inh)
COC(=O)c1ccc(COc2ccc3c4c(c(=O)oc3c2)CCC4)o1	SENP8 block-1 70, SENP6 block 77, SENP7 inh 58, UBC13 inh inconclusive | SENP8 confirm inactive | SENP6 confirm inactive | SENP7 conf inactive | Casp3 select inactive | Luc interf inactive
COC(=O)Cc1ccc2sc(-c3ccccc3)nc2c1	SENP8 block-1 94, SENP6 block 94, SENP7 inh 100 | SENP8 confirm 96 | SENP6 confirm 98 | SENP7 conf 101 | Casp3 select 96 | Luc interf 94
Nc1ncnc2c1ccn2[C@H]1CN(Cc2ccc(Cl)cc2)C[C@@H](CO)O1	none (no result: SENP8 block-1, Apaf1 inhib, SENP6 block, SENP7 inh, UBC13 inh)
CC(C)c1ccc(CNC(=O)C2(C)CCCN2C)cc1 (centres undefined)	none (no result: SENP8 block-1, Apaf1 inhib, SENP6 block, SENP7 inh, UBC13 inh)
COc1ccc2nc(NC(=O)c3cnccn3)sc2c1	SENP7 inh 76 | SENP8 confirm inactive | SENP6 confirm inactive | SENP7 conf 82 | Casp3 select 80 | Luc interf inactive
Cc1ccnc(NC(=O)/C=C/c2cccs2)c1	SENP8 block-1 57.0, SENP6 block 86.0, SENP7 inh 67.2 | SENP8 confirm 71.4 | SENP6 confirm 70.6 | SENP7 conf 90.8 | Casp3 select 82.8 | Luc interf inactive
CCOc1ccc2nc(NC(=O)c3ccccn3)sc2c1	SENP8 block-1 94, SENP6 block 97, SENP7 inh 98 | SENP8 confirm inactive | SENP6 confirm 78 | SENP7 conf 85 | Casp3 select 87 | Luc interf inactive
Cc1ccc(C(=O)Nc2ccc(N3CCCCC3)cc2)cc1	none
Cc1ccc(S(=O)(=O)NN/C(=N/S(=O)(=O)c2ccccc2)c2ccccc2)cc1	none
COc1cccc(C(=O)O/N=C(\N)c2ccc(C)cc2)c1	SENP8 block-1 57.5, SENP6 block 73.0, SENP7 inh 83.3 | SENP8 confirm 74.2 | SENP6 confirm 75.9 | SENP7 conf 93.4 | Casp3 select 79.0 | Luc interf 57.7
CC(NC(=O)COC(=O)c1ccc2c(=O)n3c(nc2c1)CCCCC3)c1ccc(F)cc1 (centres undefined)	none (no result: SENP8 block-1, Apaf1 inhib, SENP6 block, SENP7 inh, UBC13 inh)
COc1cccc(CNc2nc3cc(-c4cnn(Cc5ccccc5)c4)sc3c(=O)n2C)c1	none (no result: SENP8 block-1, Apaf1 inhib, SENP6 block, SENP7 inh, UBC13 inh)
O=C(Nc1cccc(C(=O)N2CCOCC2)c1)c1ncn[nH]1	SENP7 inh 84.5 | SENP8 confirm inactive | SENP6 confirm inactive | SENP7 conf inactive | Casp3 select inactive | Luc interf inactive
Clc1ccccc1-c1nc(-c2cccnc2)no1	SENP8 block-1 64, SENP6 block 84, SENP7 inh 81 | SENP8 confirm inactive | SENP6 confirm 72 | SENP7 conf 93 | Casp3 select 77 | Luc interf 64
Cc1cc(C)nc(NC(=O)/C=C/c2ccc(Cl)cc2Cl)c1	SENP8 block-1 62, SENP6 block 76, SENP7 inh 59 | SENP8 confirm inactive | SENP6 confirm inactive | SENP7 conf 79 | Casp3 select inactive | Luc interf inactive
COc1ccccc1C(CNC(=O)CNC(=O)c1ccc(Cl)c(Cl)c1)N1CCCC1 (centres undefined)	none
COc1ccc(-c2sc3ccc(OC)cc3c2-c2ccc(OCCN3CCOCC3)cc2)cc1	none (no result: SENP8 block-1, SENP6 block, UBC13 inh)
CCc1sc(C(=O)Nc2ncccc2O)cc1C	SENP6 block 69.1, SENP7 inh 65.8 | SENP8 confirm 62.0 | SENP6 confirm 59.1 | SENP7 conf 86.8 | Casp3 select 82.6 | Luc interf 64.3
CCCc1[nH]n(-c2ccc([N+](=O)[O-])cc2)c(=O)c1C=NCCN1CCNCC1	SENP8 block-1 84, SENP6 block 92, SENP7 inh 87 (no result: SENP8 block-2) | SENP8 confirm 78 | SENP6 confirm 50 | SENP7 conf 57 | Casp3 select 85 | Luc interf 69
CCOc1ccc(NC(=O)n2ncc3c(C)cccc32)cc1	SENP8 block-1 81, SENP6 block 64, SENP7 inh 91 | SENP8 confirm inactive | SENP6 confirm inactive | SENP7 conf inactive | Casp3 select inactive | Luc interf inactive
COc1ccc(NC(=O)C2(C)CCN2CC2CCCCC2)cc1OC (centres undefined)	none (no result: SENP8 block-1, Apaf1 inhib, SENP6 block, SENP7 inh, UBC13 inh)
C[C@@H]1CN([C@H](C)CO)S(=O)(=O)c2ccc(-c3ccc(C#N)cc3)cc2O[C@H]1CN(C)C(=O)Nc1cc(F)ccc1F	none (no result: SENP8 block-1, Apaf1 inhib, SENP6 block, SENP7 inh, UBC13 inh)
O=C(Nc1ccc(N2CCOCC2)cc1)c1csc([C@@H]2C[C@H](O)[C@@H](CO)O2)n1	none (no result: SENP8 block-1, Apaf1 inhib, SENP6 block, SENP7 inh, UBC13 inh)
CCc1sc(C(=O)Nc2ncccc2C)cc1C	none
O=C(NCc1cc2ccccc2[nH]1)C1CCC(=O)N(CC2CCCCC2)C1 (centres undefined)	none (no result: SENP8 block-1, Apaf1 inhib, SENP6 block, SENP7 inh, UBC13 inh)
COCCN=C1N[C@@H](c2cccc(C(F)(F)F)c2)C(C(=O)OC)=C(C)N1Cc1ccccc1	none

Bioassay records deposited in PubChem BioAssay by Sanford-Burnham Center for Chemical Genomics.
